# Data as given in ChEMBL document CHEMBL4346727, “Synthesis and pharmacological evaluation of novel N-Mannich bases derived from 5,5-diphenyl and 5,5-di(propan-2-yl)imidazolidine-2,4-dione core” (Bioorg Med Chem Lett, 2019).
# Activity calls are given as the source filed them. Unless noted, the rule behind the calls is not given here.
# Legend:
# [1] = Neurotoxicity in ip dosed CD1 mouse and measured after 4 hrs by rotarod test; assay type: toxicity, organism-based; conditions: in vivo
# Summary of the method: (§1)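 Mice dosed intraperitoneally at 30, 100 and 300 mg/kg, then tested on the rotarod at 0.5 h and 4 h. The value recorded is the minimum dose at which neurotoxicity appeared. A dash means no neurotoxicity at the top dose of 300 mg/kg.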
# [2] = Neurotoxicity in ip dosed CD1 mouse and measured after 0.5 hrs by rotarod test; assay type: toxicity, organism-based; conditions: in vivo; summary of the method: as §1
# [3] = tested on: Mus musculus; experiment: Anticonvulsant activity in ip dosed CD1 mouse assessed as protection against subcutaneous pentylenetetrazole-induced seizures and measured after 4 hrs; assay type: functional; conditions: CD1, 4 h, read-out: MED
# Summary of the method: (§2)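 Mice were screened after intraperitoneal doses of 30, 100 and 300 mg/kg in the maximal electroshock and subcutaneous pentylenetetrazole tests, examined at 0.5 and 4 h. The value recorded is the minimum dose showing activity. No activity up to 300 mg/kg is scored as absent.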
# [4] = tested on: Mus musculus; experiment: Anticonvulsant activity in ip dosed CD1 mouse assessed as protection against 50 mA current-induced seizure and measured after 4 hrs by maximal electroshock seizure test; assay type: functional; conditions: read-out: MED; summary of the method: as §2
# [5] = tested on: Mus musculus; experiment: Anticonvulsant activity in ip dosed CD1 mouse assessed as protection against 50 mA current-induced seizure and measured after 0.5 hrs by maximal electroshock seizure test; assay type: functional; conditions: read-out: MED; summary of the method: as §2
# [6] = tested on: Mus musculus; experiment: Anticonvulsant activity in CD1 mouse assessed as protection against subcutaneous pentylenetetrazole-induced seizures at 300 mg/kg, ip and measured after 0.5 hrs; assay type: functional, organism-based; summary of the method: as §2
# [7] = tested on: Mus musculus; experiment: Anticonvulsant activity in CD1 mouse assessed as protection against subcutaneous pentylenetetrazole-induced seizures at 300 mg/kg, ip and measured after 4 hrs; assay type: functional, organism-based; summary of the method: as §2
# [8] = Neurotoxicity in Sprague-Dawley rat at 30 mg/kg, po measured after 30 mins by rotarod test; assay type: toxicity, organism-based; conditions: in vivo, 0.5 h
# Summary of the method: (§3)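 Rats given one oral dose of 30 mg/kg and tested on the rotarod at 0.25, 0.5, 1, 2, 4 and 6 h.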
# [9] = tested on: Mus musculus; experiment: Anticonvulsant activity in CD1 mouse assessed as protection against 32 mA current-induced seizure at 100 mg/kg, ip measured after 30 mins by 6 Hz psychomotor seizure test
# [10] = tested on: Mus musculus; experiment: Anticonvulsant activity in CD1 mouse assessed as protection against 32 mA current-induced seizure at 100 mg/kg, ip measured after 15 mins by 6 Hz psychomotor seizure test
# [11] = tested on: Rattus norvegicus; experiment: Anticonvulsant activity in Sprague-Dawley rat assessed as protection against 150 mA current-induced seizure at 30 mg/kg, po measured after 15 mins by maximal electroshock seizure test; assay type: functional, organism-based
# Summary of the method: (§4)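 Rats received 30 mg/kg orally and were given maximal electroshock at 0.25, 0.5, 1, 2, 4 and 6 h. Read-out is the number of rats protected out of four.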
# [12] = tested on: Mus musculus; experiment: Anticonvulsant activity in CD1 mouse assessed as protection against 32 mA current-induced seizure at 100 mg/kg, ip measured after 2 hrs by 6 Hz psychomotor seizure test
# [13] = Neurotoxicity in Sprague-Dawley rat at 30 mg/kg, po measured after 2 hr by rotarod test; assay type: toxicity, organism-based; conditions: in vivo; summary of the method: as §3
# [14] = Neurotoxicity in CD1 mouse at 300 mg/kg, ip and measured after 4 hrs hrs by rotarod test; assay type: toxicity, organism-based; conditions: in vivo; summary of the method: as §1
# [15] = Neurotoxicity in Sprague-Dawley rat at 30 mg/kg, po measured after 15 mins by rotarod test; assay type: toxicity, organism-based; conditions: in vivo, 0.25 h; summary of the method: as §3
# [16] = Neurotoxicity in CD1 mouse at 100 mg/kg, ip measured after 2 hrs by rotarod test; conditions: in vivo
# [17] = Neurotoxicity in CD1 mouse at 100 mg/kg, ip measured after 1 hr by rotarod test; conditions: in vivo
# [18] = Neurotoxicity in CD1 mouse at 300 mg/kg, ip and measured after 0.5 hrs by rotarod test; assay type: toxicity, organism-based; conditions: in vivo; summary of the method: as §1
# [19] = tested on: Rattus norvegicus; experiment: Anticonvulsant activity in Sprague-Dawley rat assessed as protection against 150 mA current-induced seizure at 30 mg/kg, po measured after 2 hrs by maximal electroshock seizure test; assay type: functional, organism-based; summary of the method: as §4
# [20] = Neurotoxicity in CD1 mouse at 100 mg/kg, ip measured after 15 mins by rotarod test; conditions: in vivo, 0.25 h
# [21] = tested on: Rattus norvegicus; experiment: Anticonvulsant activity in Sprague-Dawley rat assessed as protection against 150 mA current-induced seizure at 30 mg/kg, po measured after 4 hrs by maximal electroshock seizure test; assay type: functional, organism-based; summary of the method: as §4
# [22] = Neurotoxicity in CD1 mouse at 100 mg/kg, ip measured after 4 hrs by rotarod test; conditions: in vivo
# [23] = tested on: Rattus norvegicus; experiment: Anticonvulsant activity in Sprague-Dawley rat assessed as protection against 150 mA current-induced seizure at 30 mg/kg, po measured after 1 hr by maximal electroshock seizure test; assay type: functional, organism-based; summary of the method: as §4
# [24] = Neurotoxicity in Sprague-Dawley rat at 30 mg/kg, po measured after 1 hr by rotarod test; assay type: toxicity, organism-based; conditions: in vivo; summary of the method: as §3
# [25] = Neurotoxicity in Sprague-Dawley rat at 30 mg/kg, po measured after 4 hr by rotarod test; assay type: toxicity, organism-based; conditions: in vivo; summary of the method: as §3
# [26] = Neurotoxicity in CD1 mouse at 100 mg/kg, ip measured after 30 mins by rotarod test; conditions: in vivo, 0.5 h
# [27] = Neurotoxicity in CD1 mouse at 50 mg/kg, ip measured after 2 hrs by rotarod test; conditions: in vivo
# [28] = tested on: Mus musculus; experiment: Anticonvulsant activity in CD1 mouse assessed as protection against 32 mA current-induced seizure at 50 mg/kg, ip measured after 4 hrs by 6 Hz psychomotor seizure test
# [29] = Neurotoxicity in CD1 mouse at 50 mg/kg, ip measured after 15 mins by rotarod test; conditions: in vivo, 0.25 h
# [30] = tested on: Rattus norvegicus; experiment: Anticonvulsant activity in Sprague-Dawley rat assessed as protection against 150 mA current-induced seizure at 30 mg/kg, po measured after 30 mins by maximal electroshock seizure test; assay type: functional, organism-based; summary of the method: as §4
# [31] = Neurotoxicity in CD1 mouse at 50 mg/kg, ip measured after 30 mins by rotarod test; conditions: in vivo, 0.5 h
# [32] = Neurotoxicity in CD1 mouse at 50 mg/kg, ip measured after 1 hr by rotarod test; conditions: in vivo
# [33] = Neurotoxicity in CD1 mouse at 50 mg/kg, ip measured after 4 hrs by rotarod test; conditions: in vivo
# [34] = tested on: Mus musculus; experiment: Anticonvulsant activity in ip dosed CD1 mouse assessed as protection against 32 mA current-induced seizure by 6 Hz psychomotor seizure test; assay type: functional
# Summary of the method: (§5)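 Median effective doses were quantified in the maximal electroshock, subcutaneous pentylenetetrazole and 6 Hz tests after intraperitoneal dosing in mice or oral dosing in rats, at the time of peak effect. ED50 values are reported with ranges in parentheses.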
# [35] = Neurotoxicity in po dosed Sprague-Dawley rat model by rotarod test; assay type: toxicity, organism-based; conditions: in vivo
# Summary of the method: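 Rats dosed orally; neurotoxicity scored on the rotarod. Screening used a fixed 30 mg/kg, with animals checked at 0.25, 0.5, 1, 2, 4 and 6 h; the reading is the number of four rats showing neurotoxicity. In quantitative runs, a median toxic dose (TD50, mg/kg) was determined after oral dosing at the time of peak effect.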
# [36] = tested on: Rattus norvegicus; experiment: Anticonvulsant activity in po dosed Sprague-Dawley rat assessed as time to peak effect on protection against subcutaneous pentylenetetrazole-induced seizures; assay type: functional
# [37] = tested on: Mus musculus; experiment: Anticonvulsant activity in ip dosed CD1 mouse assessed as time to peak effect on protection against subcutaneous pentylenetetrazole-induced seizures; assay type: functional; summary of the method: as §5
# [38] = Neurotoxicity in po dosed Sprague-Dawley rat assessed as time to peak effect by rotarod test; assay type: toxicity, organism-based; conditions: in vivo
# [39] = tested on: Mus musculus; experiment: Anticonvulsant activity in ip dosed CD1 mouse assessed as protection against subcutaneous pentylenetetrazole-induced seizures; assay type: functional; summary of the method: as §5
# [40] = tested on: Rattus norvegicus; experiment: Anticonvulsant activity in po dosed Sprague-Dawley rat assessed as time to peak effect on protection against 150 mA current-induced seizures; assay type: functional; summary of the method: as §5
# [41] = tested on: Mus musculus; experiment: Anticonvulsant activity in ip dosed CD1 mouse assessed as time to peak effect on protection against 50 mA current-induced seizures; assay type: functional; summary of the method: as §5
# [42] = Protection index, ratio of TD50 for neurotoxicity in ip dosed CD1 mouse by rotarod test to ED50 for anticonvulsant activity in ip dosed CD1 mouse by maximal electroshock seizure test; assay type: toxicity, organism-based; conditions: in vivo, read-out: Ratio TD50/ED50
# [43] = Protection index, ratio of TD50 for neurotoxicity in po dosed Sprague-Dawley rat by rotarod test to ED50 for anticonvulsant activity in po dosed Sprague-Dawley rat by maximal electroshock seizure test; assay type: toxicity, organism-based; conditions: in vivo, read-out: Ratio TD50/ED50
# [44] = tested on: Rattus norvegicus; experiment: Anticonvulsant activity in po dosed Sprague-Dawley rat assessed as time to peak effect on protection against 32 mA current-induced seizure by 6 Hz psychomotor seizure test; assay type: functional
# [45] = Neurotoxicity in ip dosed CD1 mouse assessed as time to peak effect by rotarod test; assay type: toxicity, organism-based; conditions: in vivo
# [46] = tested on: Mus musculus; experiment: Anticonvulsant activity in ip dosed CD1 mouse assessed as time to peak effect on protection against 32 mA current-induced seizure by 6 Hz psychomotor seizure test; assay type: functional; summary of the method: as §5
# [47] = tested on: Rattus norvegicus; experiment: Anticonvulsant activity in po dosed Sprague-Dawley rat assessed as protection against subcutaneous pentylenetetrazole-induced seizures; assay type: functional
# [48] = Neurotoxicity in Sprague-Dawley rat at 30 mg/kg, po measured after 6 hrs hr by rotarod test; assay type: toxicity, organism-based; conditions: in vivo; summary of the method: as §3
# [49] = tested on: Mus musculus; experiment: Anticonvulsant activity in CD1 mouse assessed as protection against 50 mA current-induced seizure at 300 mg/kg, ip and measured after 0.5 hrs by maximal electroshock seizure test; assay type: functional, organism-based; summary of the method: as §2
SMILES,MTC [1],minimal neurotoxic dose [2],minimal effective dose [4],minimal effective dose [5],MED [6],Activity [7],Activity [8],Activity [11],Activity [13],Activity [14],Activity [15],Activity [18],Activity [19],Activity [21],Activity [23],Activity [24],Activity [25],Activity [30],other results
CC(C)C1(C(C)C)NC(=O)N(CN2CCN(c3ccccc3F)CC2)C1=O,300 mg/kg,300 mg/kg,100 mg/kg,100 mg/kg,inactive,–,–,–,–,–,–,–,–,–,–,–,–,–,minimal effective dose [3]: 100 mg/kg
O=C1NC(c2ccccc2)(c2ccccc2)C(=O)N1CN1CCN(c2cccc(C(F)(F)F)c2)CC1,–,–,100 mg/kg,300 mg/kg,inactive,inactive,Non-Toxic,inactive,Non-Toxic,Non-Toxic,Non-Toxic,Non-Toxic,Active,Active,Active,Non-Toxic,Non-Toxic,–,Activity [9]: inactive; Activity [10]: inactive; Activity [12]: Active; Activity [16]: Non-Toxic; Activity [17]: Non-Toxic; Activity [20]: Non-Toxic; Activity [22]: Non-Toxic; Activity [26]: Non-Toxic
O=C1NC(c2ccccc2)(c2ccccc2)C(=O)N1CN1CCN(CCc2ccccc2)CC1,–,–,30 mg/kg,100 mg/kg,inactive,inactive,Non-Toxic,inactive,Non-Toxic,Non-Toxic,Non-Toxic,Non-Toxic,–,inactive,–,Non-Toxic,Non-Toxic,Active,Activity [27]: Non-Toxic; Activity [28]: Active; Activity [29]: Non-Toxic; Activity [31]: Non-Toxic; Activity [32]: Non-Toxic; Activity [33]: Non-Toxic
O=C1NC(=O)C(c2ccccc2)(c2ccccc2)N1 [PHENYTOIN],100 mg/kg,100 mg/kg,30 mg/kg,30 mg/kg,inactive,inactive,–,–,–,–,–,–,–,–,–,–,–,–,ED50 [34]: > 60 mg/kg; TD50 [35]: > 1000 mg/kg; Time [36]: 1 h; Time [37]: 1 h; Time [38]: 1 h; ED50 [39]: > 500 mg/kg; Time [40]: 1 h; Time [41]: 1 h; selectivity ratio [42]: 7.27; selectivity ratio [43]: > 35.6; Time [44]: 1 h; Time [45]: 1 h; Time [46]: 1 h; ED50 [47]: > 500 mg/kg
CC(C)C1(C(C)C)NC(=O)N(CN2CCN(c3ccccc3)CC2)C1=O,–,–,300 mg/kg,–,inactive,inactive,Non-Toxic,inactive,Non-Toxic,Non-Toxic,Non-Toxic,Non-Toxic,inactive,inactive,inactive,Non-Toxic,Non-Toxic,inactive,Activity [48]: Non-Toxic; Activity [49]: inactive
